Reference: ChEMBL document CHEMBL2157880, “Synthesis, antimycobacterial and antibacterial activity of ciprofloxacin derivatives containing a N-substituted benzyl moiety” (2012)
≈ marks a conversion by molar mass, not a printed value.

How the values were obtained:
Type in all cases: functional
Klebsiella pneumoniae [1] = assay: Antibacterial activity against extended spectrum beta-lactamases producing Klebsiella pneumoniae 10-3 after 18 to 24 hrs by NCCLS method
How it was run: (§1)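 Standard NCCLS (M100-S11) MIC testing against Gram-positive and Gram-negative strains. Plates were incubated at 35 °C for 18–24 h. The MIC was read as the lowest concentration giving complete inhibition of visible bacterial growth.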

Streptococcus pneumoniae [2] = assay: Antibacterial activity against Streptococcus pneumoniae 10-6 after 18 to 24 hrs by NCCLS method; how it was run: as §1
Klebsiella pneumoniae [3] = assay: Antibacterial activity against Klebsiella pneumoniae 10-3 after 18 to 24 hrs by NCCLS method; how it was run: as §1
Pseudomonas aeruginosa [4] = assay: Antibacterial activity against Pseudomonas aeruginosa 10-18 after 18 to 24 hrs by NCCLS method; how it was run: as §1
Escherichia coli [5] = assay: Antibacterial activity against Escherichia coli 10-3 after 18 to 24 hrs by NCCLS method; how it was run: as §1
Klebsiella pneumoniae [6] = assay: Antibacterial activity against extended spectrum beta-lactamases producing Klebsiella pneumoniae 10-2 after 18 to 24 hrs by NCCLS method; how it was run: as §1
Pseudomonas aeruginosa [7] = assay: Antibacterial activity against Pseudomonas aeruginosa 10-12 after 18 to 24 hrs by NCCLS method; how it was run: as §1
Klebsiella pneumoniae [8] = assay: Antibacterial activity against Klebsiella pneumoniae 10-4 after 18 to 24 hrs by NCCLS method; how it was run: as §1
Pseudomonas aeruginosa [9] = assay: Antibacterial activity against Pseudomonas aeruginosa 10-5 after 18 to 24 hrs by NCCLS method; how it was run: as §1
Enterococcus faecalis [10] = assay: Antibacterial activity against Enterococcus faecalis 10-6 after 18 to 24 hrs by NCCLS method; how it was run: as §1
Staphylococcus aureus [11] = assay: Antibacterial activity against methicillin-sensitive Staphylococcus aureus 10-14 after 18 to 24 hrs by NCCLS method; how it was run: as §1
[12] = tested on: Staphylococcus epidermidis; assay: Antibacterial activity against methicillin-sensitive Staphylococcus epidermidis 10-11 after 18 to 24 hrs by NCCLS method; how it was run: as §1
Escherichia coli [13] = assay: Antibacterial activity against Escherichia coli 10-2 after 18 to 24 hrs by NCCLS method; how it was run: as §1
[14] = tested on: Staphylococcus epidermidis; assay: Antibacterial activity against methicillin-sensitive Staphylococcus epidermidis 10-15 after 18 to 24 hrs by NCCLS method
How it was run: (§2)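 Incubated at 35 °C for 18–24 h under NCCLS (M100-S11) standards. MIC was read as the lowest concentration giving complete inhibition of visible bacterial growth.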

Klebsiella pneumoniae [15] = assay: Antibacterial activity against extended spectrum beta-lactamases producing Klebsiella pneumoniae 10-1 after 18 to 24 hrs by NCCLS method; how it was run: as §1
Streptococcus pneumoniae [16] = assay: Antibacterial activity against Streptococcus pneumoniae 10-1 after 18 to 24 hrs by NCCLS method; how it was run: as §1
Staphylococcus aureus [17] = assay: Antibacterial activity against methicillin-sensitive Staphylococcus aureus 10-13 after 18 to 24 hrs by NCCLS method; how it was run: as §1
Staphylococcus aureus [18] = assay: Antibacterial activity against Staphylococcus aureus ATCC 2592 after 18 to 24 hrs by NCCLS method; how it was run: as §1
Escherichia coli [19] = assay: Antibacterial activity against extended spectrum beta-lactamases producing Escherichia coli 10-3 after 18 to 24 hrs by NCCLS method; how it was run: as §1
[20] = tested on: Mycobacterium tuberculosis; assay: Antimycobacterial activity against Mycobacterium tuberculosis H37Rv ATCC 27294 by microplate alamar blue assay
How it was run: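 Microplate Alamar Blue fluorescence assay on strain H37Rv ATCC 27294. MIC was the lowest concentration cutting fluorescence by ≥90% against the mean of replicate bacterium-only controls.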

Enterococcus faecalis [21] = assay: Antibacterial activity against Enterococcus faecalis 10-5 after 18 to 24 hrs by NCCLS method; how it was run: as §1
Staphylococcus aureus [22] = assay: Antibacterial activity against methicillin-resistant Staphylococcus aureus 10-13 after 18 to 24 hrs by NCCLS method; how it was run: as §2
Staphylococcus aureus [23] = assay: Antibacterial activity against methicillin-resistant Staphylococcus aureus 10-15 after 18 to 24 hrs by NCCLS method; how it was run: as §2
[24] = tested on: Staphylococcus epidermidis; assay: Antibacterial activity against methicillin-resistant Staphylococcus epidermidis 10-10 after 18 to 24 hrs by NCCLS method; how it was run: as §2
Pseudomonas aeruginosa [25] = assay: Antibacterial activity against Pseudomonas aeruginosa 10-20 after 18 to 24 hrs by NCCLS method; how it was run: as §1
Staphylococcus aureus [26] = assay: Antibacterial activity against methicillin-resistant Staphylococcus aureus 10-11 after 18 to 24 hrs by NCCLS method; how it was run: as §2
Enterococcus faecium [27] = assay: Antibacterial activity against Enterococcus faecium 10-6 after 18 to 24 hrs by NCCLS method; how it was run: as §1
[28] = tested on: Staphylococcus epidermidis; assay: Antibacterial activity against methicillin-resistant Staphylococcus epidermidis 10-13 after 18 to 24 hrs by NCCLS method; how it was run: as §2
Escherichia coli [29] = assay: Antibacterial activity against extended spectrum beta-lactamases producing Escherichia coli 10-2 after 18 to 24 hrs by NCCLS method; how it was run: as §1
Pseudomonas aeruginosa [30] = assay: Antibacterial activity against Pseudomonas aeruginosa 10-15 after 18 to 24 hrs by NCCLS method; how it was run: as §1
Enterococcus faecalis [31] = assay: Antibacterial activity against Enterococcus faecalis 10-7 after 18 to 24 hrs by NCCLS method; how it was run: as §1
Enterococcus faecium [32] = assay: Antibacterial activity against Enterococcus faecium 10-9 after 18 to 24 hrs by NCCLS method; how it was run: as §1
Escherichia coli [33] = assay: Antibacterial activity against Escherichia coli 10-1 after 18 to 24 hrs by NCCLS method; how it was run: as §1
Escherichia coli [34] = assay: Antibacterial activity against extended spectrum beta-lactamases producing Escherichia coli 10-4 after 18 to 24 hrs by NCCLS method; how it was run: as §1
Staphylococcus aureus [35] = assay: Antibacterial activity against methicillin-sensitive Staphylococcus aureus 10-11 after 18 to 24 hrs by NCCLS method; how it was run: as §1
Pseudomonas aeruginosa [36] = assay: Antibacterial activity against Pseudomonas aeruginosa 10-9 after 18 to 24 hrs by NCCLS method; how it was run: as §1
Klebsiella pneumoniae [37] = assay: Antibacterial activity against Klebsiella pneumoniae 10-2 after 18 to 24 hrs by NCCLS method; how it was run: as §1
Escherichia coli [38] = assay: Antibacterial activity against Escherichia coli ATCC 25922 after 18 to 24 hrs by NCCLS method; how it was run: as §1

Compound | MIC (Klebsiella pneumoniae [1]) [µg/mL] | MIC (Streptococcus pneumoniae [2]) [µg/mL] | MIC (Klebsiella pneumoniae [3]) [µg/mL] | MIC (Pseudomonas aeruginosa [4]) [µg/mL] | MIC (Escherichia coli [5]) [µg/mL] | MIC (Klebsiella pneumoniae [6]) [µg/mL] | MIC (Pseudomonas aeruginosa [7]) [µg/mL] | MIC (Klebsiella pneumoniae [8]) [µg/mL] | MIC (Pseudomonas aeruginosa [9]) [µg/mL] | MIC (Enterococcus faecalis [10]) [µg/mL] | MIC (Staphylococcus aureus [11]) [µg/mL] | MIC [12] [µg/mL] | MIC (Escherichia coli [13]) [µg/mL] | MIC [14] [µg/mL] | MIC (Klebsiella pneumoniae [15]) [µg/mL] | MIC (Streptococcus pneumoniae [16]) [µg/mL] | MIC (Staphylococcus aureus [17]) [µg/mL] | MIC (Staphylococcus aureus [18]) [µg/mL] | MIC (Escherichia coli [19]) [µg/mL] | MIC [20] [µg/mL] | also measured
COc1ccc(CN2CCN(c3cc4c(cc3F)c(=O)c(C(=O)O)cn4C3CC3)CC2)c(Cl)c1OC | > 128 | 64 (≈ 124 µM) | 32 (≈ 62 µM) | 128 (≈ 248 µM) | > 128 | > 128 | 64 (≈ 124 µM) | > 128 | 64 (≈ 124 µM) | 64 (≈ 124 µM) | 0.5 (≈ 0.969 µM) | 1 (≈ 1.94 µM) | 32 (≈ 62 µM) | 32 (≈ 62 µM) | > 128 | 2 (≈ 3.88 µM) | 0.5 (≈ 0.969 µM) | 0.06 (≈ 0.116 µM) | > 128 | 2 (≈ 3.88 µM) | MIC (Enterococcus faecalis [21]): 8 µg/mL (≈ 15.5 µM); MIC (Staphylococcus aureus [22]): 128 µg/mL (≈ 248 µM); MIC (Staphylococcus aureus [23]): 64 µg/mL (≈ 124 µM); MIC [24]: 32 µg/mL (≈ 62 µM); MIC (Pseudomonas aeruginosa [25]): 64 µg/mL (≈ 124 µM); MIC (Staphylococcus aureus [26]): 64 µg/mL (≈ 124 µM); MIC (Enterococcus faecium [27]): 4 µg/mL (≈ 7.75 µM); MIC [28]: 32 µg/mL (≈ 62 µM); MIC (Escherichia coli [29]): > 128 µg/mL; MIC (Pseudomonas aeruginosa [30]): 64 µg/mL (≈ 124 µM); MIC (Enterococcus faecalis [31]): 32 µg/mL (≈ 62 µM); MIC (Enterococcus faecium [32]): 32 µg/mL (≈ 62 µM); MIC (Escherichia coli [33]): > 128 µg/mL; MIC (Escherichia coli [34]): > 128 µg/mL; MIC (Staphylococcus aureus [35]): 0.5 µg/mL (≈ 0.969 µM); MIC (Pseudomonas aeruginosa [36]): 128 µg/mL (≈ 248 µM); MIC (Klebsiella pneumoniae [37]): > 128 µg/mL; MIC (Escherichia coli [38]): 1 µg/mL (≈ 1.94 µM)
O=C(O)c1cn(C2CC2)c2cc(N3CCN(Cc4ccc5c(c4)OCO5)CC3)c(F)cc2c1=O | > 128 | 16 (≈ 34.4 µM) | 8 (≈ 17.2 µM) | 8 (≈ 17.2 µM) | 16 (≈ 34.4 µM) | > 128 | 32 (≈ 68.7 µM) | > 128 | 16 (≈ 34.4 µM) | 32 (≈ 68.7 µM) | 1 (≈ 2.15 µM) | 2 (≈ 4.3 µM) | 16 (≈ 34.4 µM) | 16 (≈ 34.4 µM) | > 128 | 8 (≈ 17.2 µM) | 1 (≈ 2.15 µM) | 0.25 (≈ 0.537 µM) | > 128 | 2 (≈ 4.3 µM) | MIC (Enterococcus faecalis [21]): 16 µg/mL (≈ 34.4 µM); MIC (Staphylococcus aureus [22]): 64 µg/mL (≈ 137 µM); MIC (Staphylococcus aureus [23]): 16 µg/mL (≈ 34.4 µM); MIC [24]: 16 µg/mL (≈ 34.4 µM); MIC (Pseudomonas aeruginosa [25]): 16 µg/mL (≈ 34.4 µM); MIC (Staphylococcus aureus [26]): 32 µg/mL (≈ 68.7 µM); MIC (Enterococcus faecium [27]): 8 µg/mL (≈ 17.2 µM); MIC [28]: 16 µg/mL (≈ 34.4 µM); MIC (Escherichia coli [29]): > 128 µg/mL; MIC (Pseudomonas aeruginosa [30]): 16 µg/mL (≈ 34.4 µM); MIC (Enterococcus faecalis [31]): 16 µg/mL (≈ 34.4 µM); MIC (Enterococcus faecium [32]): 8 µg/mL (≈ 17.2 µM); MIC (Escherichia coli [33]): > 128 µg/mL; MIC (Escherichia coli [34]): 16 µg/mL (≈ 34.4 µM); MIC (Staphylococcus aureus [35]): 0.5 µg/mL (≈ 1.07 µM); MIC (Pseudomonas aeruginosa [36]): 16 µg/mL (≈ 34.4 µM); MIC (Klebsiella pneumoniae [37]): 64 µg/mL (≈ 137 µM); MIC (Escherichia coli [38]): 0.25 µg/mL (≈ 0.537 µM)
